Source: ChEMBL document CHEMBL1123648, “Synthesis, chemical reactivity, and antileukemic activity of 5-substituted 6,7-bis(hydroxymethyl)pyrrolo[1,2-c]thiazole biscarbamates and the corresponding sulfoxides and sulfones” (1987)

Key:
P388 [1] = test: Log cell population relative to cell population at the beginning of treatment compared to control group B at a dose of 50 mg/kg; format: functional, Mus musculus
[2] = Antileukemic activity against Murine P388 lymphocytic leukemia, body weight difference of the test animals compared to control group B animals at a dose of 50 mg/kg; format: functional, Mus musculus; set-up: unit not given here
In short: (§1)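 CD2F1 mice implanted intraperitoneally with ascitic fluid carrying ca. 1×10^6 P388 cells, under the NCI protocol. Dosing was intraperitoneal, starting 24 h after inoculation, then every 24 h for five doses in total. The body weight difference of treated mice is taken against untreated controls. Toxicity day survivors are the mice alive at day five out of those tested.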

[3] = Toxicity day survivors expressed as number of animals that survived to day five/ number of test animals under control group B at a dose of 12.5 mg/kg; 6 survived out of 6; format: functional, Mus musculus
[4] = Toxicity day survivors expressed as number of animals that survived to day five/ number of test animals under control group B at a dose of 100 mg/kg; 6 survived out of 6; format: functional, Mus musculus
P388 [5] = test: Log cell population relative to cell population at the beginning of treatment compared to control group B at a dose of 100 mg/kg; format: functional, Mus musculus
P388 [6] = test: Log cell population relative to cell population at the beginning of treatment compared to control group B at a dose of 12.5 mg/kg; format: functional, Mus musculus
[7] = Toxicity day survivors expressed as number of animals that survived to day five/ number of test animals under control group B at a dose of 50 mg/kg; 6 survived out of 6; format: functional, Mus musculus
[8] = Antileukemic activity against Murine P388 lymphocytic leukemia, body weight difference of the test animals compared to control group B animals at a dose of 12.5 mg/kg; format: functional, Mus musculus; set-up: unit not given here; in short: as §1
P388 [9] = test: Log cell population relative to cell population at the beginning of treatment compared to control group B at a dose of 25 mg/kg; format: functional, Mus musculus
[10] = Percent increase in life span of test animals compared to untreated tumor-bearing control group B animals at a dose of 100 mg/kg; format: functional; conditions: Mus musculus
[11] = Antileukemic activity against Murine P388 lymphocytic leukemia, body weight difference of the test animals compared to control group B animals at a dose of 100 mg/kg; format: functional, Mus musculus; set-up: unit not given here; in short: as §1
[12] = Percent increase in life span of test animals compared to untreated tumor-bearing control group B animals at a dose of 50 mg/kg; format: functional; conditions: Mus musculus
[13] = Percent increase in life span of test animals compared to untreated tumor-bearing control group B animals at a dose of 12.5 mg/kg; format: functional; conditions: Mus musculus
[14] = Antileukemic activity against Murine P388 lymphocytic leukemia, body weight difference of the test animals compared to control group B animals at a dose of 25 mg/kg; format: functional, Mus musculus; set-up: unit not given here; in short: as §1
[15] = Toxicity day survivors expressed as number of animals that survived to day five/ number of test animals under control group B at a dose of 25 mg/kg; 6 survived out of 6; format: functional, Mus musculus
[16] = Percent increase in life span of test animals compared to untreated tumor-bearing control group B animals at a dose of 25 mg/kg; format: functional; conditions: Mus musculus
[17] = Percent increase in life span of test animals compared to untreated tumor-bearing control group C animals at a dose of 100 mg/kg; format: functional; conditions: Mus musculus
[18] = Antileukemic activity against Murine P388 lymphocytic leukemia, body weight difference of the test animals compared to control group C animals at a dose of 25 mg/kg; format: functional, Mus musculus; in short: as §1
[19] = Toxicity day survivors expressed as number of animals that survived to day five/ number of test animals under control group C at a dose of 25 mg/kg; 6 survived out of 6; format: functional, Mus musculus
[20] = Percent increase in life span of test animals compared to untreated tumor-bearing control group C animals at a dose of 50 mg/kg; format: functional; conditions: Mus musculus
[21] = Percent increase in life span of test animals compared to untreated tumor-bearing control group C animals at a dose of 200 mg/kg; format: functional; conditions: Mus musculus
[22] = Toxicity day survivors expressed as number of animals that survived to day five/ number of test animals under control group C at a dose of 200 mg/kg; 6 survived out of 6; format: functional, Mus musculus
P388 [23] = test: Log cell population relative to cell population at the beginning of treatment compared to control group C at a dose of 25 mg/kg; format: functional, Mus musculus
[24] = Antileukemic activity against Murine P388 lymphocytic leukemia, body weight difference of the test animals compared to control group C animals at a dose of 200 mg/kg; format: functional, Mus musculus; in short: as §1
P388 [25] = test: Log cell population relative to cell population at the beginning of treatment compared to control group A at a dose of 50 mg/kg; format: functional, Mus musculus
[26] = Antileukemic activity against Murine P388 lymphocytic leukemia, body weight difference of the test animals compared to control group C animals at a dose of 100 mg/kg; format: functional, Mus musculus; set-up: unit not given here; in short: as §1
[27] = Percent increase in life span of test animals compared to untreated tumor-bearing control group C animals at a dose of 25 mg/kg; format: functional; conditions: Mus musculus
P388 [28] = test: Log cell population relative to cell population at the beginning of treatment compared to control group C at a dose of 200 mg/kg; format: functional, Mus musculus
[29] = Toxicity day survivors expressed as number of animals that survived to day five/ number of test animals under control group C at a dose of 100 mg/kg; 6 survived out of 6; format: functional, Mus musculus
[30] = Antileukemic activity against Murine P388 lymphocytic leukemia, body weight difference of the test animals compared to control group C animals at a dose of 50 mg/kg; format: functional, Mus musculus; set-up: unit not given here; in short: as §1
P388 [31] = test: Log cell population relative to cell population at the beginning of treatment compared to control group C at a dose of 100 mg/kg; format: functional, Mus musculus
[32] = Toxicity day survivors expressed as number of animals that survived to day five/ number of test animals under control group C at a dose of 50 mg/kg; 6 survived out of 6; format: functional, Mus musculus

## Cc1c(COC(=O)NC(C)C)c(COC(=O)NC(C)C)c2n1CS(=O)(=O)C2
P388 [1]
  KE: 4.71
[2]
  BWD: -1.8
[3]
  TDS: 6
[4]
  TDS: 6
P388 [5]
  KE: >6.77
P388 [6]
  KE: 0.85
[7]
  TDS: 6
[8]
  BWD: -1.1
P388 [9]
  KE: 2.39
[10]
  ILS at 100 mg/kg: 118%
[11]
  BWD: -4
[12]
  ILS at 50 mg/kg: 84%
[13]
  ILS at 12.5 mg/kg: 42%
[14]
  BWD: -1.8
[15]
  TDS: 6
[16]
  ILS at 25 mg/kg: 59%

## CNC(=O)OCc1c(COC(=O)NC)c2n(c1C)C[S+]([O-])C2 (configuration not stated)
[17]
  ILS at 100 mg/kg: 22%
[18]
  BWD: 0
[19]
  TDS: 6
[20]
  ILS at 50 mg/kg: 13%
[21]
  ILS at 200 mg/kg: 15%
[22]
  TDS: 6
P388 [23]
  KE: -0.09
[24]
  BWD: 0.4
P388 [25]
  KE: -0.09
[26]
  BWD: 0.8
[27]
  ILS at 25 mg/kg: 13%
P388 [28]
  KE: -0.08
[29]
  TDS: 6
[30]
  BWD: 1.1
P388 [31]
  KE: -0.05
[32]
  TDS: 6
